Assay results from ChEMBL document CHEMBL3526142, “Biotransformation of a novel antimitotic agent, I-387, by mouse, rat, dog, monkey, and human liver microsomes and in vivo pharmacokinetics in mice” (Drug Metab Dispos, 2011).

Assays:
Liver microsome [1] = assay: Drug metabolism in human liver microsomes assessed as (3-(1H-indol-2-yl)phenyl)(3,4,5-trimethoxyphenyl)methanol formation at 0.5 uM after 2 hrs by LC-MS/MS analysis in presence of 3 mM NADPH; format: ADME
In short: (§1)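 Pooled liver microsomes (1 mg/ml protein) incubated with 0.5 µM substrate and 3 mM NADPH in 65 mM potassium phosphate, pH 7.4, 1% methanol, at 37°C for 2 h. Stopped with ice-cold acetonitrile containing internal standard, centrifuged. Supernatant analysed by LC-MS/MS on a C18 column, 15-min gradient, with product ion scans for metabolite identification.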

[2] = Metabolic stability in monkey liver microsomes assessed as half life during phase 1 and 2 at 0.5 uM by LC-MS/MS analysis in presence of 3 mM NADPH and […] UDPGA; format: ADME, Macaca mulatta; conditions: rhesus monkey, read-out: alphat1/2
Liver microsome [3] = assay: Drug level in dog liver microsomes assessed as compound retention time treated with 0.5 uM I-387 after 2 hrs by LC-MS/MS analysis; format: ADME, Canis lupus familiaris; in short: as §1
[4] = Mean residence time (infinity) in ICR mouse at 1 mg/kg, iv by LC-MS/MS analysis; format: ADME, organism-based; parameters: dose 1 mg/kg, route intravenous; conditions: in vivo
In short: (§2)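 Male ICR mice (5–6 weeks, 20–25 g), single doses of 1, 5 or 15 mg/kg in 10% DMSO/PEG300, given iv by tail vein, ip, or orally by gavage. Three to four mice per time point, euthanized under isoflurane, blood drawn from posterior vena cava. Plasma protein precipitated with acetonitrile containing internal standard, then LC-MS/MS (MRM m/z 388.2→192). Noncompartmental analysis of mean concentration-time data, AUCinf by trapezoidal rule with extrapolation, CL = dose/AUCinf, Cmax read from the curve. F = (AUCnon-iv × dose iv)/(AUCiv × dose non-iv). n = 3 per dose group.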

[5] = Metabolic stability in dog liver microsomes assessed as half life during phase 1 and 2 at 0.5 uM by LC-MS/MS analysis in presence of 3 mM NADPH and […] UDPGA; format: ADME, Canis lupus familiaris; conditions: read-out: alphat1/2
Liver microsome [6] = assay: Drug metabolism in rat liver microsomes assessed as (3-(1H-indol-2-yl)phenyl)(3,4,5-trimethoxyphenyl)methanol formation at 0.5 uM after 2 hrs by LC-MS/MS analysis in presence of 3 mM NADPH; format: ADME; in short: as §1
[7] = Cmax in ICR mouse at 15 mg/kg, ip by LC-MS/MS analysis; format: ADME, organism-based; parameters: dose 15 mg/kg, route intraperitoneal; conditions: in vivo; in short: as §2
[8] = Cmax in ICR mouse at 15 mg/kg, po via gavage by LC-MS/MS analysis; format: ADME, organism-based; parameters: dose 15 mg/kg, route oral; conditions: in vivo; in short: as §2
[9] = Mean residence time (infinity) in ICR mouse at 1 mg/kg, ip by LC-MS/MS analysis; format: ADME, organism-based; parameters: dose 1 mg/kg, route intraperitoneal; conditions: in vivo; in short: as §2
[10] = AUC (infinity) in ICR mouse at 1 mg/kg, ip by LC-MS/MS analysis; format: ADME, organism-based; parameters: time infinity, dose 1 mg/kg, route intraperitoneal; conditions: plasma; in short: as §2
[11] = AUC (infinity) in ICR mouse at 15 mg/kg, ip by LC-MS/MS analysis; format: ADME, organism-based; parameters: time infinity, dose 15 mg/kg, route intraperitoneal; conditions: plasma; in short: as §2
[12] = Bioavailability in ICR mouse at 5 mg/kg, ip by LC-MS/MS analysis; format: ADME, organism-based; conditions: in vivo; in short: as §2
[13] = AUC (infinity) in ICR mouse at 15 mg/kg, iv by LC-MS/MS analysis; format: ADME, organism-based; parameters: time infinity, dose 15 mg/kg, route intravenous; conditions: plasma; in short: as §2
[14] = Tmax in ICR mouse at 1 mg/kg, po by LC-MS/MS analysis; format: ADME, organism-based; parameters: dose 1 mg/kg, route oral; conditions: in vivo
In short: (§3)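 Male ICR mice (5–6 weeks, 20–25 g) dosed by gavage in 10% DMSO in PEG300. Three to four mice per time point were euthanized under isoflurane and blood taken from the posterior vena cava. Plasma was acetonitrile-precipitated and analysed by LC-MS/MS (MRM m/z 388.2→192). Tmax read by visual inspection. F = (AUC_oral × dose_iv)/(AUC_iv × dose_oral), with AUC_inf by trapezoidal rule; n = 3/dose group.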

[15] = AUC (infinity) in ICR mouse at 5 mg/kg, iv by LC-MS/MS analysis; format: ADME, organism-based; parameters: time infinity, dose 5 mg/kg, route intravenous; conditions: plasma; in short: as §2
Liver = assay: Drug level in mouse liver microsomes assessed as compound retention time treated with 0.5 uM I-387 after 2 hrs by LC-MS/MS analysis; format: ADME; in short: as §1
[16] = Cmax in ICR mouse at 1 mg/kg, po via gavage by LC-MS/MS analysis; format: ADME, organism-based; parameters: dose 1 mg/kg, route oral; conditions: in vivo; in short: as §2
[17] = Tmax in ICR mouse at 1 mg/kg, ip by LC-MS/MS analysis; format: ADME, organism-based; parameters: dose 1 mg/kg, route intraperitoneal; conditions: in vivo
In short: (§4)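 Male ICR mice (20–25 g) given the compound intraperitoneally or by gavage in 10% DMSO/PEG300. Three to four mice were sacrificed per time point and plasma collected from the vena cava. Plasma was precipitated with acetonitrile containing internal standard and analysed by LC-MS/MS. Noncompartmental analysis of mean concentration-time data: terminal t1/2 = ln2/λz; Tmax by inspection; n = 3/dose group.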

[18] = AUC (infinity) in ICR mouse at 5 mg/kg, ip by LC-MS/MS analysis; format: ADME, organism-based; parameters: time infinity, dose 5 mg/kg, route intraperitoneal; conditions: plasma; in short: as §2
[19] = Terminal half life in ICR mouse at 5 mg/kg, po via gavage by LC-MS/MS analysis; format: ADME, organism-based; parameters: dose 5 mg/kg, route oral; conditions: in vivo, read-out: beta t1/2 (converted); in short: as §4
[20] = Terminal half life in ICR mouse at 5 mg/kg, ip by LC-MS/MS analysis; format: ADME, organism-based; parameters: dose 5 mg/kg, route intraperitoneal; conditions: in vivo, read-out: beta t1/2 (converted); in short: as §4
[21] = Mean residence time (infinity) in ICR mouse at 15 mg/kg, iv by LC-MS/MS analysis; format: ADME, organism-based; parameters: dose 15 mg/kg, route intravenous; conditions: in vivo; in short: as §2
Liver microsome [22] = assay: Drug level in rat liver microsomes assessed as compound retention time treated with 0.5 uM I-387 after 2 hrs by LC-MS/MS analysis; format: ADME; in short: as §1
[23] = Cmax in ICR mouse at 1 mg/kg, iv by LC-MS/MS analysis; format: ADME, organism-based; parameters: dose 1 mg/kg, route intravenous; conditions: in vivo; in short: as §2
[24] = Terminal half life in ICR mouse at 15 mg/kg, po via gavage by LC-MS/MS analysis; format: ADME, organism-based; parameters: dose 15 mg/kg, route oral; conditions: in vivo, read-out: beta t1/2 (converted); in short: as §4
[25] = Oral bioavailability in ICR mouse at 1 mg/kg via gavage after 30 mins by LC-MS/MS analysis; format: ADME, organism-based; conditions: in vivo; in short: as §3
[26] = Bioavailability in ICR mouse at 15 mg/kg, ip by LC-MS/MS analysis; format: ADME, organism-based; conditions: in vivo; in short: as §2

COc1cc(C(=O)c2cccc(-c3cc4ccccc4[nH]3)c2)cc(OC)c1OC
Drug metabolism (Liver microsome [1]): metabolite_detected
half-life at 0.5 µM [2]: 0.183 h
Retention_time (Liver microsome [3]): 11.3 min
MRT inf [4]: 3 h
half-life at 0.5 µM [5]: 0.55 h
Drug metabolism (Liver microsome [6]): metabolite_detected
Cmax [7]: 4290 ng/mL
Cmax [8]: 260 ng/mL
MRT inf [9]: 6.4 h
AUC(0-inf) [10]: 400 ng·h/mL
AUC(0-inf) [11]: 12600 ng·h/mL
bioavailability [12]: 95%
AUC(0-inf) [13]: 13400 ng·h/mL
Tmax [14]: 0.5 h
AUC(0-inf) [15]: 3950 ng·h/mL
Retention_time (Liver): 11.3 min
Cmax [16]: 30 ng/mL
Tmax [17]: 5 min
AUC(0-inf) [18]: 3750 ng·h/mL
half-life [19]: 7.7 h
half-life [20]: 4.9 h
MRT inf [21]: 8.8 h
Retention_time (Liver microsome [22]): 11.3 min
Cmax [23]: 550 ng/mL
half-life [24]: 7.9 h
bioavailability [25]: 24%
bioavailability [26]: 94%
